Compound activity (PubChem)
STAT3 inh: reduces IL-6 driven STAT3 reporter signal | U3A cells, IL-6 STAT3-luciferase reporter, luminescence; host cell line lacks STAT1 | inhibition, % at 5.5 µM | 190,000 compounds, 0.89% hits;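 active = inhibition above the mean inhibition across all screened compounds plus 3 SD, cut at about 44% in these data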;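 also: 0% = DMSO only wells and 100% = 100 µM nifuroxazide control wells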
STAT3 activator: activators of IL-6 induced STAT3 signaling; U3A cells, IL-6 STAT3-luciferase reporter, luminescence; 100% = signal with IL-6 EC80 alone; activation (% of control), % at 5.6 µM; 190,000 compounds, 0.91% hits;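 active = activation above the screen-wide mean of compound activation plus 3 SD, cut at about 130% in these data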;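 also: 0% = background luminescence of wells with medium and substrate only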
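system = STAT3-luciferase reporter U3A cells | reagent = IL-6 stimulus at 33 ng/mL final | timing = 1 h compound pre-exposure, 6 h IL-6 stimulation, 37 °C | measured by = luminescence | evaluation = % activation versus median of IL-6-stimulated wells | control set = IL-6-only wells as 100% reference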
APP 5'UTR act: APP 5'UTR luciferase reporter activation. 190,000 compounds, 1% hits. SH-SY5Y APP 5'UTR luciferase reporter, luminescence; zero percent = DMSO vehicle wells. activation, % at 2 µM;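 active = activation above a set limit, based on mean plus 3 SD of controls, cut at about 140% in these data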
NF-kB neuron act: compounds increasing NF-kB expression in human neuronal cells; NF-kB reporter expression; stronger effect = higher value; fold change at 12.5 µM; 190,000 compounds, 1.6% hits; in the data active = fold change above about 3.3
STAT1 inh: STAT1 signaling inhibition | NIH 3T3 STAT1-luciferase reporter, IFN-gamma, luminescence | inhibition, % at 5.5 µM | 200,000 compounds, 0.35% hits;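 active = inhibition above a set limit, the mean inhibition across all tested compounds plus 3 SD, cut at about 34% in these data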;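 also: 0% = IFN-gamma with DMSO and 100% = IFN-gamma with 300 µM nifuroxazide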
STAT1 act: STAT1 signaling activation. NIH 3T3 STAT1-luciferase reporter, IFN-gamma, luminescence; 100% = IFN-gamma alone, no compound. activation (% of control), % at 5.5 µM. 200,000 compounds, 2.6% hits. AID 932;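 active = activation above the screen-wide mean activation plus 3 SD, cut at about 130% in these data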;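 also: raw ratio to IFN-gamma control signal so 100% means no change and 0% no light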
* = called active by the depositor; . = no result given. Most compounds without a hit are left out; they make up all but 4.9% or so of the library.

SMILES	STAT3 inh	STAT3 activator	APP 5'UTR act	NF-kB neuron act	STAT1 inh	STAT1 act
Fc1ccc(-c2nc3n(n2)Cc2ccccc2-3)cc1	-15	117	173*	6.7*	-15	114
O=C(Nc1nc(-c2ccccc2)cs1)c1cccnc1	25	80	0	1.4	-6	103
O=C(NCCCl)Nc1cccnc1Cl	-5	106	-16	1.1	8	93
O=C(COc1ccc(Br)cc1Br)NC(=O)NC1CCCC1	-22	119	44	3.4*	-46	142*
CCC(=O)Nc1ccc2c(c1)C(=O)c1ccccc1C2=O	14	94	104	4.2*	-54	148*
COCCNC(=O)NC(=O)CN1CCCc2ccccc21	-20	118	0	1.3	14	87
O=c1oc2ccccc2cc1-c1cn2cccnc2n1	33	77	55	2.6	-44	140*
CS(=O)(=O)N1N=C(c2ccco2)CC1c1ccc(Cl)cc1 (configuration not stated)	-4	102	-9	1.6	-6	106
CS(=O)(=O)c1ccc2nc(NC(=O)c3ccco3)sc2c1	12	94	64	2.3	-34	131*
Oc1[nH]c2ccccc2c1N=Nc1ccc(F)cc1	-27	119	46	1.7	-50	144*
CCn1cc(Cl)c(C(=O)N2N=C(c3ccc4ccccc4c3)CC2c2ccccc2O)n1 (configuration not stated)	-4	102	-4	1.2	0	100
Cc1ccc(-c2cc(-c3cccc(F)c3)n[nH]2)c(O)c1	-30	127	215*	9.6*	-4	104
O=C(Nc1cnc2ccccc2c1)c1cccc(-n2cnnn2)c1	-34	138*	60	1.4	-38	135*
CC(=O)Nc1ccc2nc(C3CC3)n(Cc3ccc(Cl)cc3)c(=O)c2c1	-10	109	106	2.2	-52	146*
COc1cccc2cc(-c3ccccc3)c(=O)oc12	23	84	152*	4.7*	-48	142*
COc1ccc2c(c1)CC/C(=C\Nc1ccc3c(c1)OCO3)C2=O	29	75	31	3.8*	-32	130*
CC(=O)/C(=N\Nc1ccccc1)Sc1cccc2cccnc12	2	96	-12	1.1	3	98
CCC(=O)Nc1cccc(C(=O)OCC(=O)c2ccccc2Cl)c1	-15	118	10	2.2	-32	130*
C#CCSc1nc(-c2cccs2)ccc1C#N	-12	112	-9	1	-2	102
Nc1ccccc1N=Cc1ccc(-c2cccc(Cl)c2)o1	-2	107	91	1.6	-42	140*
CC(C)CC(=O)N1CCN(Cc2ccccc2[N+](=O)[O-])CC1	7	95	8	1.2	3	98
CCCCN1C(=O)/C(=C/C=C2\SCCN2C)SC1=S	-7	111	62	3	-32	130*
CC(=O)Nc1cccc(-c2csc(N)n2)c1	6	100	-20	.	0	101
CSc1nc2sc(-c3ccccc3)cc2c(=O)n1N	13	95	2	2	-43	138*
COc1ccc(-c2c(-c3ccc(O)cc3O)n[nH]c2C)cc1OC	-3	100	-2	1.1	-3	102
SMILES	STAT3 inh	STAT3 activator	APP 5'UTR act	NF-kB neuron act	STAT1 inh	STAT1 act
CCc1cc(SC#N)ccc1N	0	102	-12	1.6	2	98
COc1cc(NC(=O)C2CCCC2)c(OC)cc1Cl	24	84	-5	1.2	3	97
Cc1cccc(NC(=O)c2ccc(OC3CSC3)cc2)c1	18	87	158*	3.8*	-29	125
CCC(C)(C)NC(=O)C(c1cccnc1)N(C(=O)c1csnn1)c1ccccc1 (configuration not stated)	5	100	-1	1.4	2	98
COC(=O)c1ccc(-c2ncc[nH]2)cc1	16	91	20	1.4	-5	103
O=C1c2cccnc2C(Nc2ccc(F)c(Cl)c2)N1Cc1cccs1 (configuration not stated)	-9	109	2	1.8	14	86
CCC(C)(C)n1nnnc1C(c1ccc(C)cc1)N(Cc1ccco1)Cc1cccs1 (configuration not stated)	2	105	14	0.86	-7	106
